Data taken from ChEMBL document CHEMBL1123304 (J Med Chem, 1986).

How the values were obtained:
Mus musculus [1] = organism: Mus musculus; experiment: Amphetamine induced motility in mice; format: functional
Felis catus [2] = organism: Felis catus; experiment: Compound was tested for potentiating the dopamine-induced hypotension in cats.; format: functional
[3] = Lethal effect was determined in mice; format: ADME, organism-based; conditions: mouse, in vivo
In short: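 Male CFLP (Swiss) mice, 18–22 g, dosed sc. Vehicle was physiological saline, with Tween-80 added for some compounds in this determination; controls received the solvent. LD50 in mg/kg determined.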

[4] = target: Sodium-dependent dopamine transporter (Rattus norvegicus) (UniProt P23977); experiment: Inhibitory activity against inducing stereotypy in rats; format: functional
In short: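 Male CFY (Sprague-Dawley) rats. Animals showing stereotypy were placed in an activity meter. Doses giving 5 times control motility were determined. Minimum effective dose, sc.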

Mus musculus [5] = experiment: Dose influencing (+/-) the spontaneous motility in mice, administered intraperitoneally (ip); format: functional
In short: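 CFLP male mice, 10/group. Spontaneous motility recorded in a circuit-closing apparatus, no amphetamine. Compounds given 15 or 30 min before testing. Vehicle controls. Minimum dose raising (+) or lowering (−) motility, ip.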

Mus musculus [6] = organism: Mus musculus; experiment: Inhibitory activity against reserpine hypothermia in mice.; format: functional
In short: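 Mice (male CFLP, 18–22 g, 10/group) given reserpine 1 mg/kg ip 3 h before testing. Rectal temperature read with a thermistor probe. Compounds given sc 15 or 30 min before testing. Minimum effective dose.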

Mus musculus [7] = experiment: Inhibition of tetrabenazine ptosis in mice (sc).; format: functional
Mus musculus [8] = experiment: Inhibitory activity against tetrabenazine catalepsy in mice (sc); format: functional
Mus musculus [9] = experiment: Compound was evaluated for the dose influencing (+/-) the amphetamine induced motility in mice, administered intraperitoneally (ip); format: functional
Mus musculus [10] = organism: Mus musculus; experiment: Compound was evaluated for the inhibitory activity against Tetrabenazine ptosis in mice; format: functional
In short: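 CFLP male mice, 18–22 g, 10/group. Tetrabenazine 35 mg/kg ip at −20 min. Ptosis rated by an observer blind to treatment. Compounds given sc 15 or 30 min beforehand. Controls received the vehicle. ED50 with range.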

Mus musculus [11] = organism: Mus musculus; experiment: Compound was evaluated for the inhibitory activity against tetrabenazine catalepsy in mice; format: functional
In short: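 Male CFLP (Swiss) mice, 18–22 g, 10/group. Tetrabenazine 25 mg/kg ip, 30 min before testing. Catalepsy scored on a vertical grid. Compounds given sc 15 or 30 min before testing. Controls received the vehicle. ED50 with range.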

[12] = target: Sodium-dependent dopamine transporter (Mus musculus) (UniProt Q61327); experiment: Compound was evaluated for the inhibitory activity against Haloperidol catalepsy in mice; format: functional
In short: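 Male CFLP (Swiss) mice, 18–22 g, 10/group. Haloperidol 5 mg/kg ip, 60 min. Catalepsy tested on a vertical grid. Compounds given sc 15 or 30 min before testing, in saline or the listed vehicles. Controls received the vehicle. ED50 with range.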

Felis catus [13] = organism: Felis catus; experiment: Compound was tested for potentiating the dopamine-induced hypotension in cats; format: functional

Sodium-dependent dopamine transporter (Rattus norvegicus), sequence (P23977 whole entry): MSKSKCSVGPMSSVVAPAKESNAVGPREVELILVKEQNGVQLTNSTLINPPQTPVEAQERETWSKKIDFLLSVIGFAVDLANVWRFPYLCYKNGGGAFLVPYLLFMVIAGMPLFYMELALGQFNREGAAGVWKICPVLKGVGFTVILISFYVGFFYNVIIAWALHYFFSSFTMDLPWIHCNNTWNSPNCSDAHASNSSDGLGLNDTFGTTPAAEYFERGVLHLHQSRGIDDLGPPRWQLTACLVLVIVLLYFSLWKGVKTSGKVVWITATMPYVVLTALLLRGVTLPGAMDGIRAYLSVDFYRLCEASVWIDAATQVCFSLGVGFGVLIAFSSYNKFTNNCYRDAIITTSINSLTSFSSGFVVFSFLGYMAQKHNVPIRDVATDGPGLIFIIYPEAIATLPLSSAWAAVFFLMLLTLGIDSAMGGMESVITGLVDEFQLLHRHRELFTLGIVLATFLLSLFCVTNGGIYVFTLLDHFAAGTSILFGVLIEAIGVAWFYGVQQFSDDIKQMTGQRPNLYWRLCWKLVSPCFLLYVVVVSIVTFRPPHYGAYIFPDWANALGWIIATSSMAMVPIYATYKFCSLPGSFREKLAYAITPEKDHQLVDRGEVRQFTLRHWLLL
Sodium-dependent dopamine transporter (Mus musculus), sequence (Q61327 whole entry): as the sequence (P23977 whole entry) above, with S21P, A57V, A194S, H600R, L619V counted along it

| SMILES | EDmin (Mus musculus [1]) [mg/kg] | EDmin (Felis catus [2]) [mg/kg] | LD50 [3] [mg/kg] | EDmin [4] [mg/kg] | EDmin (Mus musculus [5]) [mg/kg] | EDmin (Mus musculus [6]) [mg/kg] | ED50 (Mus musculus [7]) [mg/kg] | ED50 (Mus musculus [8]) [mg/kg] | EDmin (Mus musculus [9]) [mg/kg] | ED50 (Mus musculus [10]) [mg/kg] | ED50 (Mus musculus [11]) [mg/kg] | ED50 [12] [mg/kg] | EDmin (Felis catus [13]) [mg/kg] |
| --- | --- | --- | --- | --- | --- | --- | --- | --- | --- | --- | --- | --- | --- |
| CCCCNC(=O)Nc1cccc2c1CN(C)CC2c1ccc(C)cc1 (stereo unspecified) | 20 | >5 | > 1200 | 83 | 20 | 20 | ~15 | 40 |  |  |  |  |  |
| CN1Cc2c(N)cccc2C(c2ccc(Cl)cc2)C1 (stereo unspecified) | 5 |  | 240 |  | 10 | 2 | 1.1 | 1.6 |  |  |  |  |  |
| CCNCC(=O)Nc1cccc2c1CN(C)CC2c1ccc(C)cc1 (stereo unspecified) | >10 | 1.5 | 320 | > 83 | 10 | 20 | 5.6 | ~45 |  |  |  |  |  |
| Cc1ccc(C2CN(C)Cc3c(N)cccc32)cc1 (stereo unspecified) |  | 0.2 | 800 |  | 15 | 2 | ~1.2 | 1.6 | 10 |  |  |  |  |
| CCOC(=O)Nc1cccc2c1CN(C)CC2c1ccc(Cl)cc1 (stereo unspecified) | 20 | 0.5 | 830 | 5.2 | 3 | 10 | 0.6 | 4.8 |  |  |  |  |  |
| CCCCNCC(=O)Nc1cccc2c1CN(C)CC2c1ccc(Cl)cc1 (stereo unspecified) | >20 | 0.5 | 320 | 32.8 | >20 | 5 | 3.9 | 13.5 |  |  |  |  |  |
| CCCCNC(=O)Nc1cccc2c1CN(C)CC2c1ccccc1 (stereo unspecified) | 80 | 2 | 430 | > 83 | 80 | >40 | 23 | ~40 |  |  |  |  |  |
| CC(C)c1ccc(C2CN(C)Cc3c(N)cccc32)cc1 (stereo unspecified) | 80 | 2 | 1100 |  | 80 | 50 | 68 | > 80 |  |  |  |  |  |
| CN1Cc2c(NC(=O)CCl)cccc2C(c2ccccc2)C1 (stereo unspecified) | 10 | 1 | 94 | 8 | 20 | >30 |  |  |  | 3 | 10 | 10 |  |
| CN1Cc2c(NC(=O)CCCl)cccc2C(c2ccccc2)C1 (stereo unspecified) | >15 | 1 | 89 | 20.5 | >30 | >30 |  |  |  | 8.8 | > 30 | 19 |  |
| CCOC(=O)Nc1cccc2c1CN(C)CC2c1ccc(F)cc1 (stereo unspecified) | 5 | 2 | 255 | 8 | 20 | 10 | 3.3 | 3.5 |  |  |  |  |  |
| CC(C)NCC(=O)Nc1cccc2c1CN(C)CC2c1ccccc1 (stereo unspecified) | >30 | 1 | 300 | > 52.4 | 30 | 20 |  | 14 |  |  |  |  |  |
| CCNCCC(=O)Nc1cccc2c1CN(C)CC2c1ccccc1 (stereo unspecified) | >160 | 4 | 720 | 134 | 160 | 200 | > 160 | > 200 |  |  |  |  |  |
| CCCCNC(=O)Nc1cccc2c1CN(C)CC2c1ccc(Cl)cc1 (stereo unspecified) | >30 | 3 | > 1000 | 134 | 15 | >100 | 15 | 44 |  |  |  |  |  |
| CCCCOC(=O)Nc1cccc2c1CN(C)CC2c1ccccc1 (stereo unspecified) | >5 | 2 | 180 | 20.5 | 5 | 20 | 2.6 | 4 |  |  |  |  |  |
| CN1Cc2c(NC(=O)CN3CCOCC3)cccc2C(c2ccccc2)C1 (stereo unspecified) | 60 | 3 | 295 | 83 | 60 | 20 |  | 39 |  |  |  |  |  |

| SMILES | EDmin (Mus musculus [1]) [mg/kg] | EDmin (Felis catus [2]) [mg/kg] | LD50 [3] [mg/kg] | EDmin [4] [mg/kg] | EDmin (Mus musculus [5]) [mg/kg] | EDmin (Mus musculus [6]) [mg/kg] | ED50 (Mus musculus [7]) [mg/kg] | ED50 (Mus musculus [8]) [mg/kg] | EDmin (Mus musculus [9]) [mg/kg] | ED50 (Mus musculus [10]) [mg/kg] | ED50 (Mus musculus [11]) [mg/kg] | ED50 [12] [mg/kg] | EDmin (Felis catus [13]) [mg/kg] |
| --- | --- | --- | --- | --- | --- | --- | --- | --- | --- | --- | --- | --- | --- |
| CCNC(=O)Nc1cccc2c1CN(C)CC2c1ccccc1 (stereo unspecified) | 40 | 6 | 290 | > 83 | 80 | 40 | 54 | 80 |  |  |  |  |  |
| CCCCNCC(=O)Nc1cccc2c1CN(C)CC2c1ccc(C)cc1 (stereo unspecified) | >10 | 1 | 320 | 52.4 | 5 | 10 | ~2.5 | 34 |  |  |  |  |  |
| CCCCNCC(=O)Nc1cccc2c1CN(C)CC2c1ccccc1 (stereo unspecified) | >30 | 2 | 240 | 32.8 | 15 | >40 |  | 32 |  |  |  |  |  |
| CCCCNCCC(=O)Nc1cccc2c1CN(C)CC2c1ccccc1 (stereo unspecified) | >80 | >5 | 292 | > 83 | >80 | >40 | 74 | ~46 |  |  |  |  |  |
| CCCNC(=O)Nc1cccc2c1CN(C)CC2c1ccccc1 (stereo unspecified) | 80 | 10 | 455 | > 83 | >80 | >60 | > 80 | > 80 |  |  |  |  |  |
| CN1Cc2c(N)cccc2C(c2ccc(F)cc2)C1 (stereo unspecified) | 10 | 0.2 | 222 |  | 5 | 2 | 0.25 | ~3.6 |  |  |  |  |  |
| CN1Cc2c(NC(=O)CN3CCCCC3)cccc2C(c2ccccc2)C1 (stereo unspecified) | >60 | 3.5 | 520 | > 83 | >100 | 20 |  | ~65 |  |  |  |  |  |
| CN1Cc2c(N)cccc2C(c2ccccc2)C1 (stereo unspecified) [NOMIFENSINE] | >5 |  | 336 |  | 10 |  |  |  |  |  |  |  | 0.5 |
| CCNCC(=O)Nc1cccc2c1CN(C)CC2c1ccccc1 (stereo unspecified) | >30 | 2 | 320 | 52.4 | >60 | 60 |  | 47 |  |  |  |  |  |
| CN1Cc2c(NC(=O)OCCCl)cccc2C(c2ccccc2)C1 (stereo unspecified) | 5 | 2 | 160 | > 20.5 | >20 | 20 |  |  |  | 2.5 | 9 | 11 |  |
| CCOC(=O)Nc1cccc2c1CN(C)CC2c1ccccc1 (stereo unspecified) | 4 |  | 71 | > 12.8 | >8 | 2 | ~4 | 3.2 |  |  |  |  |  |
| CN1Cc2c(NC(=O)OCc3ccccc3)cccc2C(c2ccccc2)C1 (stereo unspecified) | 100 | >5 | > 1000 | 12 | 100 | 20 | 16 | ~15 |  |  |  |  |  |
| CC(C)NCCC(=O)Nc1cccc2c1CN(C)CC2c1ccccc1 (stereo unspecified) | 160 | 2 | 900 | > 83 | 160 | 200 | ~125 | 150 |  |  |  |  |  |
| CCNCC(=O)Nc1cccc2c1CN(C)CC2c1ccc(Cl)cc1 (stereo unspecified) | >20 | 0.5 | 325 | 32.8 | 20 | 5 | 6.4 | 24 |  |  |  |  |  |
| CN1Cc2c(NC(=O)CN3CCCC3)cccc2C(c2ccccc2)C1 (stereo unspecified) | >120 | 3 | 380 | 52.4 | 120 | 50 | ~25 | 39 |  |  |  |  |  |
